Experimental data published in ChEMBL document CHEMBL2157965, “Structure-based design of potent Bcl-2/Bcl-xL inhibitors with strong in vivo antitumor activity” (J Med Chem, 2012).
The source made the active and inactive calls. The rule behind the calls is not given here. Peptide text beside a SMILES is read from it.

Key:
[1] = system: NCI-H1963; test: Antiproliferative activity against human NCI-H1963 cells after 4 days by WST8 assay; type: functional, cell-based; details: NCI-H1963, 96 h
How it was run: (§1)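 Growth inhibition was measured as described previously. IC50 values come from growth curves.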

[2] = biological target: Induced myeloid leukemia cell differentiation protein Mcl-1 (Homo sapiens, UniProt Q07820); test: Inhibition of human N-terminal His8-tagged Mcl1 expressed in Escherichia coli BL21(DE3) assessed as inhibition of Fluorescein-labeled BID binding after 1 to 2 hrs by fluorescence polarization assay
[3] = biological target: Bcl-2-like protein 1 (Homo sapiens, UniProt Q07817); test: Inhibition of human N-terminal His8-tagged Bcl-XL expressed in Escherichia coli BL21(DE3) assessed as inhibition of Fluorescein-labeled BAK binding after 1 to 2 hrs by fluorescence polarization assay
[4] = system: NCI-H146; test: Induction of apoptosis in human NCI-H146 cells assessed as caspase3 activation after 24 hrs by Western blot analysis; type: functional, cell-based
How it was run: (§2)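 H146 cells were treated for 24 h at a range of concentrations. Lysates were probed by Western blot with rabbit antibodies to PARP and caspase-3, detecting the cleaved forms. GAPDH served as loading control.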

[5] = system: NCI-H1417; test: Antiproliferative activity against human NCI-H1417 cells after 4 days by WST8 assay; type: functional, cell-based; details: NCI-H1417, 96 h; how it was run: as §1
[6] = system: NCI-H146; test: Induction of cell death in human NCI-H146 cells after 24 hrs by trypan blue assay; type: functional, cell-based
How it was run: (§3)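 H146 cells were treated for 24 h across a range of concentrations. Cell death was scored by trypan blue assay.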

[7] = Antiproliferative activity against human NCI-H146 cells after 4 days by WST8 assay; type: functional, cell-based; details: NCI-H146, 96 h; how it was run: as §1
[8] = system: NCI-H146; test: Induction of apoptosis in human NCI-H146 cells assessed as PARP cleavage after 24 hrs by Western blot analysis; type: functional, cell-based; how it was run: as §2
[9] = Inhibition of human N-terminal His6-tagged Bcl2 isoform 2 expressed in Escherichia coli BL21(DE3) assessed as inhibition of Fluorescein-labeled BIM binding after 1 to 2 hrs by fluorescence polarization assay
[10] = system: NCI-H146; test: Induction of apoptosis in human NCI-H146 cells assessed as increase in cytochrome c release after 2 hrs; type: functional, cell-based
[11] = system: NCI-H146; test: Induction of apoptosis in human NCI-H146 cells assessed as PARP cleavage at 10 nM after 24 hrs by Western blot analysis; type: functional, cell-based; how it was run: as §2
[12] = system: NCI-H146; test: Induction of apoptosis in human NCI-H146 cells assessed as PARP cleavage after 2 hrs by Western blot analysis; type: functional, cell-based
[13] = system: NCI-H146; test: Induction of apoptosis in human NCI-H146 cells assessed as caspase3 activation at 10 nM after 24 hrs by Western blot analysis; type: functional, cell-based; how it was run: as §2
[14] = system: NCI-H146; test: Induction of apoptosis in human NCI-H146 cells assessed as increase in cytochrome c release at 30 nM after 2 hrs; type: functional, cell-based
[15] = system: NCI-H146; test: Induction of apoptosis in human NCI-H146 cells assessed as PARP cleavage at 30 nM after 2 hrs by Western blot analysis; type: functional, cell-based
[16] = system: NCI-H146; test: Induction of cell death in human NCI-H146 cells at 10 nM after 24 hrs by trypan blue assay; type: functional, cell-based; how it was run: as §3
[17] = system: Mus musculus; test: Toxicity in SCID mouse assessed as weight loss at 25 mg/kg, iv administered 5 days a week for 2 weeks; type: organism-based; design: dose 25 mg/kg, route intravenous; details: in vivo
[18] = Antitumor activity against human NCI-H146 cells xenografted in SCID mouse assessed as tumor size at 25 mg/kg, iv administered 5 days a week for 2 weeks measured on day 92 ( Rvb = 800 mm3); type: functional
How it was run: (§4)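 SCID mice received 5 × 10^6 H146 cells with matrigel, injected subcutaneously on the dorsal side, one tumor per mouse. At 40–110 mm3 (mean 70 mm3), mice were randomized, 8 per group. Dosing was 25 mg/kg i.v. daily, 5 days/week for 2 weeks, versus vehicle. Tumor size and body weight were measured 3×/week during treatment and 2×/week afterwards.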

[19] = system: NCI-H146; test: Induction of apoptosis in human NCI-H146 cells xenografted in SCID mouse assessed as PARP cleavage at 25 mg/kg, iv at 3 hrs by Western blot analysis; type: functional, organism-based; design: dose 25 mg/kg
How it was run: (§5)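 SCID mice bearing subcutaneous H146 tumors (about 100 mm3) received a single i.v. dose of 25 mg/kg or vehicle. Tumors were collected at 3, 6 and 24 h. Western blot of tumor tissue assessed PARP and caspase-3 and their cleaved forms, with GAPDH as loading control.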

[20] = system: NCI-H146; test: Antitumor activity against human NCI-H146 cells xenografted in SCID mouse assessed as tumor regression at 25 mg/kg, iv administered 5 days a week for 2 weeks relative to vehicle-treated control; type: functional, organism-based; design: dose 25 mg/kg; how it was run: as §4
[21] = system: NCI-H146; test: Induction of apoptosis in human NCI-H146 cells xenografted in SCID mouse assessed as caspase3 activation at 25 mg/kg, iv at 3 hrs by Western blot analysis; type: functional, organism-based; design: dose 25 mg/kg; how it was run: as §5
[22] = system: NCI-H146; test: Induction of apoptosis in human NCI-H146 cells xenografted in SCID mouse assessed as caspase3 activation at 25 mg/kg, iv up to 24 hrs by Western blot analysis; type: functional, organism-based; design: dose 25 mg/kg; how it was run: as §5
[23] = system: Mus musculus; test: Toxicity in SCID mouse xenografted with human NCI-H146 cells assessed as weight loss at 25 mg/kg, iv administered 5 days a week for 2 weeks; type: organism-based; design: dose 25 mg/kg, route intravenous; details: in vivo; how it was run: as §4
[24] = system: NCI-H146; test: Induction of apoptosis in human NCI-H146 cells xenografted in SCID mouse assessed as PARP cleavage at 25 mg/kg, iv up to 24 hrs by Western blot analysis; type: functional, organism-based; design: dose 25 mg/kg; how it was run: as §5
[25] = system: NCI-H146; test: Antitumor activity against human NCI-H146 cells xenografted in SCID mouse assessed as tumor growth inhibition at 25 mg/kg, iv administered 5 days a week for 2 weeks relative to vehicle-treated control; type: functional, organism-based; design: dose 25 mg/kg; how it was run: as §4

Chain of Induced myeloid leukemia cell differentiation protein Mcl-1 (Q07820 whole entry): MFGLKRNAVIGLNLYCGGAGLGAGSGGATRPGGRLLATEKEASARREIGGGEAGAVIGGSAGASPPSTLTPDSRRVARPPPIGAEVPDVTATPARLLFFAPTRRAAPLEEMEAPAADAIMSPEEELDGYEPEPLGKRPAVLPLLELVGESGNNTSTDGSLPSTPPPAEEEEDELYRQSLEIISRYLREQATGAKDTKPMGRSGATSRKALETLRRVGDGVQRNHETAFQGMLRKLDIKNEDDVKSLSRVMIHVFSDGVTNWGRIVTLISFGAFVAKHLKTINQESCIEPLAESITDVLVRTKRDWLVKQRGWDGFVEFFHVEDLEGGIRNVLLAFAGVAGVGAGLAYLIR
Chain of Bcl-2-like protein 1 (Q07817 whole entry): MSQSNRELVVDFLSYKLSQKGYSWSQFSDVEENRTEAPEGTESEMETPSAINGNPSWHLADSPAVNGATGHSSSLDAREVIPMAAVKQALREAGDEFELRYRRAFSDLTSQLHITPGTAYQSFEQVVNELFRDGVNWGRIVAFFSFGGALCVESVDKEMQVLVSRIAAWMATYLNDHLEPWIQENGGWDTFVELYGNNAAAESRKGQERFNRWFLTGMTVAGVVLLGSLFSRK

IC50 [1] [nM] | IC50 [2] [nM] | IC50 [3] [nM] | Ki [3] [nM] | IC50 [5] [nM] | IC50 [9] [nM] | SMILES | Activity [4] | Activity [6] | IC50 [7] [nM] | Activity [8] | Ki [9] [nM] | also measured
> 10000 |  |  |  |  |  | CN1CCN(CCCNC(=O)c2c(-c3ccccc3)c(-c3ccc(Cl)cc3)cn2CC[C@H](O)CO)CC1 |  |  |  |  |  | 
 | > 2000 | 4.8 | < 1 |  |  | Cc1c(C(=O)O)c(-c2cccc(N3CCN(c4ccc(NS(=O)(=O)c5ccc(N[C@H](CCN(C)C)CSc6ccccc6)c([N+](=O)[O-])c5)cc4)CC3)c2)c(-c2ccc(Cl)cc2)n1C(C)C | Dose-dependent effect | Dose-dependent effect |  | Dose-dependent effect |  | Activity [10]: Dose-dependent effect; Activity [11]: Active; Activity [12]: Dose-dependent effect; Activity [13]: Active; Activity [14]: Active; Activity [15]: Active; Activity [16]: Active; Activity [17]: Toxic
> 10000 | > 100000 | 291000 | 88000 | > 10000 | 103000 | Cc1c(C(=O)NCCCN2CCN(C)CC2)c(-c2ccccc2)c(-c2ccc(Cl)cc2)n1C |  |  | > 10000 |  | 38000 | 
4.5 | > 2000 | 6.6 | < 1 | 17.7 | 2 | CCn1c(C)c(C(=O)O)c(-c2cccc(N3CCN(c4ccc(NS(=O)(=O)c5ccc(N[C@H](CCN(C)C)CSc6ccccc6)c([N+](=O)[O-])c5)cc4)CC3)c2)c1-c1ccc(Cl)cc1 | Dose-dependent effect | Dose-dependent effect | 8.1 | Dose-dependent effect | < 0.6 | Activity [18]: 200 mm3; Activity [19]: Active; Activity [10]: Dose-dependent effect; Activity [20]: Active; Activity [12]: Dose-dependent effect; Activity [14]: Active; Activity [15]: Active; Activity [16]: Active; Activity [21]: Active; Activity [22]: Active; Activity [23]: < 10%; Activity [24]: Active; TGI [25]: Active; Activity [17]: Non-toxic
 | > 2000 |  | < 1 |  | 1.3 | Cc1c(C(=O)O)c(-c2cccc(N3CCN(c4ccc(NS(=O)(=O)c5ccc(N[C@H](CCN(C)C)CSc6ccccc6)c([N+](=O)[O-])c5)cc4)CC3)c2)c(-c2ccc(Cl)cc2)n1C | Dose-dependent effect | Dose-dependent effect |  | Dose-dependent effect | < 0.6 | 
30 |  |  | < 1 | 109 | 5 | CNC(=O)c1c(-c2cccc(N3CCN(c4ccc(NS(=O)(=O)c5ccc(N[C@H](CCN(C)C)CSc6ccccc6)c([N+](=O)[O-])c5)cc4)CC3)c2)c(-c2ccc(Cl)cc2)n(C)c1C |  |  | 36 |  | 1.1 | 
> 10000 | > 100000 |  |  | > 10000 |  | Cc1c(C(=O)NCCCN2CCN(C)CC2)c(-c2cccc(N3CCN(c4ccc(C(=O)NS(=O)(=O)c5ccc(N[C@H](CCN(C)C)CSc6ccccc6)c([N+](=O)[O-])c5)cc4)CC3)c2)c(-c2ccc(Cl)cc2)n1C |  |  | > 10000 |  | 7 | 

The remaining lines, values behind:

SMILES | IC50 [1] [nM] | IC50 [2] [nM] | IC50 [3] [nM] | Ki [3] [nM] | IC50 [5] [nM] | IC50 [9] [nM] | Activity [4] | Activity [6] | IC50 [7] [nM] | Activity [8] | Ki [9] [nM] | also measured
CSCC[C@H](NC(=O)[C@H](CCCN=C(N)N)NC(=O)[C@H](CCCN=C(N)N)NC(=O)[C@H](CC(C)C)NC(=O)[C@H](CCC(=O)O)NC(=O)[C@H](CCCN=C(N)N)NC(=O)CNC(=O)[C@H](Cc1ccc(O)cc1)NC(=O)[C@H](CCCN=C(N)N)NC(=O)[C@H](CCC(N)=O)NC(=O)[C@H](C)NC(=O)[C@H](C)NC(=O)[C@@H](N)Cc1c[nH]c2ccccc12)C(=O)N[C@@H](CO)C(=O)N[C@@H](CC(=O)O)C(=O)N[C@@H](CCC(=O)O)C(=O)N[C@@H](Cc1ccccc1)C(=O)N[C@H](C(=O)N[C@@H](CC(=O)O)C(=O)N[C@@H](CO)C(=O)N[C@@H](Cc1ccccc1)C(=O)N[C@@H](CCCCN)C(=O)O)C(C)C (H-WAAQRYGRELRRMSDEFVDSFK-OH) |  | 32000 | 5 | < 1 |  |  |  |  |  |  |  | 
CN(C)CC[C@H](CSc1ccccc1)Nc1ccc(S(=O)(=O)NC(=O)c2ccc(N3CCN(Cc4ccccc4-c4ccc(Cl)cc4)CC3)cc2)cc1[N+](=O)[O-] [ABT 737] | 59 |  |  |  | 412 |  | Dose-dependent effect | Dose-dependent effect | 37 | Dose-dependent effect |  | 
Cc1c(C(=O)O)c(-c2cccc(N3CCN(c4ccc(NS(=O)(=O)c5ccc(N[C@H](CCN(C)C)CSc6ccccc6)c([N+](=O)[O-])c5)cc4)CC3)c2)c(-c2ccc(Cl)cc2)n1C1CC1 | 60 | > 2000 | 7.7 | < 1 | 154 | 17.6 |  |  | 69 |  | 4.3 | 
Cc1cc(-c2cccc(N3CCN(c4ccc(NS(=O)(=O)c5ccc(N[C@H](CCN(C)C)CSc6ccccc6)c([N+](=O)[O-])c5)cc4)CC3)c2)c(-c2ccc(Cl)cc2)n1C |  | > 10000 | 11 | 1.2 |  |  |  |  | > 10000 |  |  | 
Cc1c(C(=O)NCCCN2CCN(C)CC2)c(-c2cccc(N3CCN(c4ccc(NS(=O)(=O)c5ccc(N[C@H](CCN(C)C)CSc6ccccc6)c([N+](=O)[O-])c5)cc4)CC3)c2)c(-c2ccc(Cl)cc2)n1C | 72 | > 10000 |  | 2.4 | 258 | 2 |  |  | 110 |  | < 0.6 | 
CC(C)C[C@H](NC(=O)[C@H](CCCCN)NC(=O)[C@H](CC(=O)O)NC(=O)CNC(=O)[C@H](Cc1ccccc1)NC(=O)[C@H](CCCNC(=N)N)NC(=O)[C@H](CCCNC(=N)N)NC(=O)[C@H](CC(C)C)NC(=O)[C@H](CCC(N)=O)NC(=O)[C@@H](NC(=O)[C@H](C)NC(=O)[C@H](CS)NC(=O)[C@H](CCC(=O)O)NC(=O)[C@@H](NC(=O)[C@H](CCC(=O)O)NC(=O)[C@H](CC(C)C)NC(=O)[C@@H](N)CCC(=O)O)C(C)C)[C@@H](C)O)C(=O)N[C@@H](CC(N)=O)C(=O)N[C@@H](Cc1ccccc1)C(=O)N[C@@H](CCCNC(=N)N)C(=O)N[C@@H](CCC(N)=O)C(=O)N[C@@H](CCCCN)C(=O)O (H-ELEVECATQLRRFGDKLNFRQK-OH) |  | 37 | 11000 | 3400 |  |  |  |  |  |  |  | 
